# In the library only some 2.1% were active in any assay of this set; here they are far more common.
# SUMO HTRF inh – blocks human SUMOylation mediated by UBC9; AID 2006; inhibition, % at 35 µM; HTRF SUMOylation assay, SAE1/SAE2 + UBC9, in vitro; P63279; actives 0.36% (n = 290,000); in the data active means inhibition above about 50%, passing the limit was not always enough
# Target sequence (P63279 whole entry, looked up): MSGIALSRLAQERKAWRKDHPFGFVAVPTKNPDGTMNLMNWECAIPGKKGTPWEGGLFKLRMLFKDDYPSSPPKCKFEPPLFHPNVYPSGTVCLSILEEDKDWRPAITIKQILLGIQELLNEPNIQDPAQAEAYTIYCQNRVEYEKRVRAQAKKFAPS
# IMP-1 inh-1 – blocks Pseudomonas aeruginosa IMP-1 metallo-beta-lactamase; purified IMP-1, nitrocefin hydrolysis, epi-absorbance fluorescence; inhibition, % at 5.6 µM; actives 0.45% (n = 290,000); AID 1556;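 active means inhibition above the mean plus 3 SD of all compounds in the same screening run, cut at about 4.5% in these data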;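 further: 0% = IMP-1 with DMSO and 100% = DMSO wells lacking enzyme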
#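 Material – recombinant IMP-1 enzyme, purified · Amount – IMP-1 0.2 nM before substrate addition · Medium – HEPES buffer pH 7.1 with ZnSO4 and Brij 35 · Timing – 25 °C, 15 min preincubation, 25 min reaction · Measured by – plate fluorescence quenching by hydrolysis product, ex 480/em 530 nm · Read-out – percent enzyme inhibition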
# DNA FID counter-1 – counter-screen for HCV NS3 helicase inhibitors: DNA intercalator displacement; DNA fluorescent intercalator displacement, fluorescence; inhibition, % at 7.9 µM; actives 0.17% (n = 290,000); AID 1845;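 further: 0% = vehicle and 100% = reference compound; higher means more ethidium bromide displaced from hairpin DNA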
# HCV NS3 hel inh – HCV NS3 helicase inhibition; NS3 helicase DNA unwinding, Cy5 molecular beacon fluorescence; inhibition, % at 10.9 µM; actives 0.56% (n = 290,000); AID 1800;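 active means inhibition above the mean of all tested compounds plus 3 SD, set per campaign, cut at about 35% in these data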;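 further: 0% = DMSO wells and 100% = thioflavine S control wells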
#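 Compound dosing – single dose, 10.9 µM nominal final, DMSO 0.8% final · System – NS3 helicase fragment of HCV · Buffer or medium – MOPS pH 6.5, MgCl2, DTT, Tween20, BSA · Signal – Cy5 beacon fluorescence read at start and 1 h · Also added – annealed dual-labelled DNA beacon duplex, ATP-started · Schedule – 1 h at 25 °C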
# VIM-2 inhibitor – blocks Pseudomonas aeruginosa VIM-2 metallo-beta-lactamase; purified VIM-2, nitrocefin hydrolysis, epi-absorbance fluorescence; inhibition, % at 5.6 µM; actives 0.89% (n = 290,000); AID 1527;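 active means inhibition above the mean of all tested compounds plus 3 SD, cutoff set per screening run, cut at about 7.5% in these data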;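 further: red hydrolysis product quenches plate fluorescence so inhibitors raise well fluorescence; 0% = enzyme with DMSO and 100% = DMSO without enzyme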
# IMP-1 inh-2 – selectivity counter-screen for VIM-2 inhibitors: IMP-1 metallo-beta-lactamase inhibitors | inhibition, % at 5.6 µM | shares compounds with VIM-2 inhibitor | purified IMP-1, nitrocefin hydrolysis, epi-absorbance fluorescence | 1,300 tested, under 10 active | AID 1856; call rule not given here;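 further: 0% = enzyme with vehicle and 100% = vehicle without enzyme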
# VIM-2 FRET ctr – inhibits VIM-2 in FRET assay to exclude epi-absorbance artifacts | purified VIM-2, CCF2 FRET substrate hydrolysis | shares compounds with VIM-2 inhibitor | actives 23% (n = 1,300) | inhibition, % at 5.6 µM;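 active means inhibition above the mean of all tested compounds plus 3 SD, cut at about 19% in these data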;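 further: 0% = VIM-2 plus DMSO and 100% = no enzyme wells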
# TEM-1 inh – blocks E. coli TEM-1 beta-lactamase in VIM-2 selectivity screen; shares compounds with VIM-2 inhibitor; Purified TEM-1, nitrocefin hydrolysis, epi-absorbance fluorescence; inhibition, % at 5.6 µM; actives 3% (n = 1,300); AID 1866;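 active means inhibition above that campaign's mean inhibition plus 3 SD, cut at about 0.46% in these data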;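 further: 0% = TEM-1 with DMSO and 100% = TEM-1 with 100 µM potassium clavulanate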
# Target sequence (P62593 whole entry, looked up): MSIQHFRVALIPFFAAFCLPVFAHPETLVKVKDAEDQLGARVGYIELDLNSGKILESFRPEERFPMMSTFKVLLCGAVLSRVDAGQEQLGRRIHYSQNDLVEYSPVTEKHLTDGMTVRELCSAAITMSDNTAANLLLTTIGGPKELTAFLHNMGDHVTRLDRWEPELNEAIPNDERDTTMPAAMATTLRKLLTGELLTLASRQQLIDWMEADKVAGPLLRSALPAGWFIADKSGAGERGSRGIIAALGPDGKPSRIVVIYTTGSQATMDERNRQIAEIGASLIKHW
# VIM-2 confirm 2 – confirmation of P. aeruginosa VIM-2 metallo-beta-lactamase inhibitors | inhibition, % at 5.6 µM | purified VIM-2, nitrocefin hydrolysis, epi-absorbance | shares compounds with VIM-2 inhibitor | actives 96% (n = 1,300);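 active means inhibition of the VIM-2 beta-lactamase enzyme above about 11% from the earlier first-round screen, limit read from the data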;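 further: 0% = VIM-2 with DMSO and 100% = buffer wells without enzyme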
# NS3 hel confirm – confirmation of Hepatitis C virus NS3 helicase inhibitors; shares compounds with HCV NS3 hel inh; AID 1943; actives 31% (n = 1,600); inhibition, % at 10.9 µM; NS3 helicase DNA unwinding, Cy5 molecular beacon fluorescence;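 active means inhibition above the mean of all tested compounds plus 3 SD, cutoff set per campaign, cut at about 36% in these data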
# DNA FID counter-2 – counter-screen for HCV NS3 helicase inhibitors: DNA intercalator displacement. shares compounds with HCV NS3 hel inh. DNA fluorescent intercalator displacement, fluorescence. inhibition, % at 7.9 µM. actives 4% (n = 1,600);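 further: 0% = vehicle and 100% = reference compound; higher means more displacement of ethidium bromide from the DNA hairpin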
# An asterisk follows results filed as active; / = no result given. Unless noted, no stated cut-off is given here; in the data, active means inhibition above about 37%; inactive means the rest.
SMILES,SUMO HTRF inh,IMP-1 inh-1,DNA FID counter-1,HCV NS3 hel inh,VIM-2 inhibitor,IMP-1 inh-2,VIM-2 FRET ctr,TEM-1 inh,VIM-2 confirm 2,others
O=C1NC(=O)C(=Cc2ccc(Sc3ccccc3)o2)C(=O)N1,18,0,-4,9,1,/,/,/,/,
CCOC(=O)CSc1ccc(C(=O)N2CCC3(CC2)OCCO3)cc1[N+](=O)[O-],0,-2,-22,-4,-3,/,/,/,/,
Cc1cc(OC(C)C(=O)NCC2CCC(C(=O)O)CC2)c2c3c(c(=O)oc2c1)CCC3 (stereo unspecified),28,-4,-20,1,0,/,/,/,/,
COC(=O)C(O)(c1ccc(NC(=O)Oc2ccccc2)cc1)C(F)(F)F (stereo unspecified),-5,-3,2,8,-3,/,/,/,/,
CCOC(=O)c1c(C)n(CCN2CCN(C)CC2)c2ccc(OC)cc12,4,-1,16,7,61*,0,2,0,80*,
C=CCN1C(=O)/C(=C/c2ccc(Br)s2)C(=O)NC1=S,-2,4,-11,46*,1,/,/,/,/,NS3 hel confirm=68*;DNA FID counter-2=9
O=C(N/N=C/c1c(O)n(-c2ccccc2)c(=S)[nH]c1=O)c1ccccc1,-1,0,-21,12,-4,/,/,/,/,
Cc1cc(OCC(=O)NC(Cc2ccc(Cl)cc2)C(=O)O)c2c3c(c(=O)oc2c1)CCC3 (stereo unspecified),14,-1,5,-7,19*,-4,33*,-7,19*,
Cc1cc(OCC(=O)N[C@H](C(=O)O)c2ccccc2)c2c3c(c(=O)oc2c1)CCC3,25,-2,-19,22,17*,-3,26*,-7,21*,
Cc1cc(OC(C)C(=O)NCc2ccncc2)c2c3c(c(=O)oc2c1)CCC3 (stereo unspecified),20,-3,-38,-2,26*,-3,-2,-8,42*,
Cc1ccc(-c2nc(N(C)C3CCN(C)CC3)c3ccccc3n2)cc1,10,-3,69*,38*,11*,/,/,/,/,NS3 hel confirm=17;DNA FID counter-2=84*
Cc1ccc(N2C(=O)NC(=O)/C(=C/c3ccc(-c4ccc(C(=O)O)c(Cl)c4)o3)C2=O)cc1,25,-2,-32,39*,-1,/,/,/,/,NS3 hel confirm=36*;DNA FID counter-2=9
O=C(O)C1C2CCC(O2)C1C(=O)Nc1ccc(Cl)cc1 (stereo unspecified),12,-2,2,-3,-2,/,/,/,/,
CC(C)c1ccc(-n2c(O)c(C=NC(CCS(C)=O)C(=O)O)c(=O)[nH]c2=S)cc1 (stereo unspecified),7,-2,-13,40*,-4,/,/,/,/,NS3 hel confirm=-8;DNA FID counter-2=12
Cc1cc(OC(C)C(=O)NCc2ccncc2)c2c3c(c(=O)oc2c1)CCCC3 (stereo unspecified),/,3,-34,32,26*,-2,-4,-9,32*,
CN1CCN(c2ccc(NC(=O)Oc3ccccc3)cc2)CC1,10,-5,18,0,29*,-5,-4,-6,24*,
C=CCn1c(O)c(C(C)=NCCCn2ccnc2)c(=O)[nH]c1=O,19,-2,-4,6,58*,-3,-2,-6,78*,
O=C1NC(=O)N(c2ccc(Cl)cc2)C(=O)/C1=C\c1ccc(Sc2nc3ccccc3[nH]2)o1,5,-7,-28,44*,-1,/,/,/,/,NS3 hel confirm=76*;DNA FID counter-2=-7
O=c1c2ccccc2[se]n1-c1ccccc1,-14,-2,-1,-1,27*,-3,-87,-10,42*,
c1ccc2c(c1)Sc1ccccc1N2CC1CN2CCC1CC2 (stereo unspecified),8,-1,18,-48,-1,/,/,/,/,
Cc1c(O)ccc(C(=O)CN2CC(C)OC(C)C2)c1O (stereo unspecified),-3,-2,-12,10,1,/,/,/,/,
CC(=O)C1(c2ccccc2)CCN(C(=O)C2CCC(=O)N(CCc3cccc(F)c3)C2)CC1 (stereo unspecified),5,0,-54,3,1,/,/,/,/,
CN(C)CCc1nn[nH]n1,16,-2,-1,-1,2,/,/,/,/,
O=C1NC(=O)N(c2ccccc2F)C(=O)/C1=C/c1ccc(Oc2ccc([N+](=O)[O-])cn2)cc1,18,0,-9,8,0,/,/,/,/,
CCOC(=O)COc1ccc2c(c1)c(C(C)=O)c(C)n2Cc1ccccc1,-6,-2,-31,-26,1,/,/,/,/,
SMILES,SUMO HTRF inh,IMP-1 inh-1,DNA FID counter-1,HCV NS3 hel inh,VIM-2 inhibitor,IMP-1 inh-2,VIM-2 FRET ctr,TEM-1 inh,VIM-2 confirm 2,others
O=C1NC(=O)C(=Cc2ccc(-c3ccc(S(=O)(=O)N4CCOCC4)cc3)o2)C(=O)N1,13,5.4*,10,42*,-1,/,/,/,/,NS3 hel confirm=-5;DNA FID counter-2=1
CC(=NCCCn1ccnc1)c1c(O)n(-c2ccccc2)c(=O)[nH]c1=O,13,-4,-3,-28,-2,/,/,/,/,
Cc1cc(OCC(=O)N[C@@H](Cc2ccccc2)C(=O)O)c2c3c(c(=O)oc2c1)CCC3,28,-3,-18,15,2,/,/,/,/,
CN1CCC(N(C)c2ncnc3ccc(Br)cc23)CC1,4,-1,4,-3,-1,/,/,/,/,
CN(C)C1C(=O)C(C(N)=O)=C(O)C2(O)C(=O)C3=C(O)c4c(O)cccc4C(C)(O)C3C(O)C12 (stereo unspecified),32,0,-1,96*,0,/,/,/,/,NS3 hel confirm=10;DNA FID counter-2=19
O=[N+]([O-])c1ccc(-c2ccccc2)c([As](=O)(O)O)c1,3,-1,-3,8,76*,-3,82*,-3,80*,
Cc1cc(OCC(=O)NCc2ccncc2)c2c3c(c(=O)oc2c1)CCCC3,25,-2,-34,-4,40*,-3,2,-12,52*,
COc1ccc(Cl)cc1N=Cc1c(O)n(C)c(=O)n(C)c1=O,11,-1,-7,-6,13*,-2,-2,-5,21*,
CCN1C(=O)/C(=C\c2ccc([N+](=O)[O-])s2)C(=O)NC1=S,20,0,-11,31,-2,/,/,/,/,
O=C1C(=O)c2ccccc2-c2ccccc21,100*,1,11,15,17*,-5,-5,-4,18*,
O=c1c2ccccc2nc(-c2ccccc2)n1-c1ccccc1,-6,-4,-17,1,0,/,/,/,/,

# From PubChem BioAssay
